We go through four compounds from ChEMBL document CHEMBL1138683 (J Med Chem, 2004).

Series [1] in a line: Anticonvulsant activity administered intra peritoneally to mouse for toxicity. Particulars: in vivo, ip.
For series [2], the system named is Mus musculus. Description: Anticonvulsant activity administered intra peritoneally to mouse at subcutaneous metrazol test. In kind it is functional. Particulars: sc.
Series [3] concerns Mus musculus. Description: Anticonvulsant activity administered intra peritoneally to mouse at maximal electro shock test; the interval in parenthesis stands for 95% confidence interval. The class given is functional.
The test system of series [4] is Mus musculus. Description: Anti convulsant activity administered intra peritoneally to mouse for subcutaneous metrazol test at 0.5 h with dose of 300 mg/kg; 0/1= No of animals protected /No of animals tested. The class given is functional.
Series [5] is described as follows: Anti convulsant activity administered intra peritoneally to mouse for toxicity at 0.5 hr with dose of 100 mg/kg; 1/8= No of animals exhibiting toxicity /No of animals tested. The class given is organism-based. Also on record: dose 100 mg/kg. To be noted: in vivo, ip.
Series [6] in a line: Anti convulsant activity administered intra peritoneally to mouse for toxicity at 4 hr with dose of 100 mg/kg; 1/4= No of animals exhibiting toxicity /No of animals tested. In kind it is organism-based. Also on record: dose 100 mg/kg. To be noted: in vivo, ip.
In series [7] the test system is Mus musculus. Description: Anti convulsant activity administered intra peritoneally to mouse at maximal electroshock test at 0.5 hr after the drug administered with dose of 100 mg/kg; 0/3= No of animals protected /No of animals tested. In kind it is functional. In general terms: The maximal electroshock test induces tonic seizures with an electrical stimulus.
Series [8] deals with Mus musculus. Kind of series: Anti convulsant activity administered intra peritoneally to mouse for subcutaneous metrazol test at 4 hr after the drug administered with dose of 30 mg/kg; 0/1= No of animals protected /No of animals tested. The class given is functional. Particulars: route intraperitoneal.
Series [9] deals with Rattus norvegicus. Kind of series: Anticonvulsant activity after oral administration of 100 mg/kg dose after 1 hr in rats; + means 25% of the animals protected. In kind it is functional, organism-based. Also on record: dose 100 mg/kg. The essentials:
(§1)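 Oral dosing of rats at a single dose, compound dissolved or suspended in 0.5% methylcellulose. Protection in the MES or scMet test checked 15 min, 30 min, 1 h, 2 h and 4 h after dosing. Scored as 25/50/75/100% of animals protected (+ to ++++), – for none.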

Series [10] concerns Mus musculus. Kind of series: Anti convulsant activity administered intra peritoneally to mouse at maximal electroshock test at 0.5 h after the drug administered with dose of 30 mg/kg; 0/1= No of animals protected /No of animals tested. In kind it is functional.
Series [11] in a line: Anti convulsant activity administered intra peritoneally to mouse for toxicity at 4 hr with dose of 30 mg/kg; 0/2= No of animals exhibiting toxicity /No of animals tested. Particulars: in vivo, ip. Also on record: dose 30 mg/kg. The class given is organism-based.
Series [12] concerns Mus musculus. Description: Anti convulsant activity administered intra peritoneally to mouse for subcutaneous metrazol test at 4 hr with dose of 300 mg/kg; 0/1= No of animals protected /No of animals tested. In kind it is functional.
Series [13] can be described thus: Anti convulsant activity administered intra peritoneally to mouse for toxicity at 0.5 hr with dose of 300 mg/kg; 2/4= No of animals exhibiting toxicity /No of animals tested. Also on record: dose 300 mg/kg. To be noted: in vivo, ip. The class given is organism-based.
Series [14] is described as follows: Anti convulsant activity administered intra peritoneally to mouse for toxicity at 0.5 hr with dose of 30 mg/kg; 0/4= No of animals exhibiting toxicity /No of animals tested. In kind it is organism-based. Also on record: dose 30 mg/kg. To be noted: in vivo, ip.
The test system of series [15] is Mus musculus. Description: Anti convulsant activity administered intra peritoneally to mouse at maximal electroshock test at 4 hr after the drug administered with dose of 300 mg/kg; 0/1= No of animals protected /No of animals tested. The class given is functional.
For series [16], the system named is Mus musculus. Kind of series: Anti convulsant activity administered intra peritoneally to mouse at maximal electroshock test at 4 hr after the drug administered with dose of 30 mg/kg; 0/1= No of animals protected /No of animals tested. In kind it is functional.
Series [17] deals with Mus musculus. Description: Anti convulsant activity administered intra peritoneally to mouse for subcutaneous metrazol test at 0.5 hr with dose of 100 mg/kg; 0/1= No of animals protected /No of animals tested. The class given is functional.
In series [18] the test system is Mus musculus. Description: Anti convulsant activity administered intra peritoneally to mouse at maximal electroshock test at 0.5 h after the drug administered with dose of 300 mg/kg; 0/1= No of animals protected /No of animals tested. The class given is functional.
Series [19] concerns Mus musculus. Description: Anti convulsant activity administered intra peritoneally to mouse for subcutaneous metrazol test at 4 hr after the drug administered with dose of 100 mg/kg; 0/1= No of animals protected /No of animals tested. The class given is functional.
Series [20] has as its system Mus musculus. Description: Anti convulsant activity administered intra peritoneally to mouse for subcutaneous metrazol test at 0.5 hr with dose of 30 mg/kg; 0/1= No of animals protected /No of animals tested. The class given is functional.
Series [21] can be described thus: Anti convulsant activity administered intra peritoneally to mouse for toxicity at 4 hr with dose of 300 mg/kg; 0/2= No of animals exhibiting toxicity /No of animals tested. In kind it is organism-based. Further details: dose 300 mg/kg. Particulars: in vivo, ip.
Series [22] has as its system Mus musculus. Description: Anti convulsant activity administered intra peritoneally to mouse at maximal electroshock test at 4 hr after the drug administered with dose of 100 mg/kg; 0/3= No of animals protected /No of animals tested. The class given is functional.
The nature of series [23]: Anti convulsant activity administered intra peritoneally to mouse for toxicity at 4 hr with dose of 100 mg/kg; 0/4= No of animals exhibiting toxicity /No of animals tested. In kind it is organism-based. Further details: dose 100 mg/kg. Particulars: in vivo, ip.
In series [24] the test system is Rattus norvegicus. Kind of series: Anticonvulsant activity after oral administration of 50 mg/kg dose after 30 min in rats; ++ means 50% of the animal protected. In kind it is functional, organism-based. Also on record: dose 50 mg/kg. The method, boiled down: (§2)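 Rats dosed orally with compound dissolved or suspended in 0.5% methylcellulose (0.04 mL per 10 g body weight). Anticonvulsant protection (MES or scMet) and toxicity scored at 15 min, 30 min, 1 h, 2 h and 4 h after dosing. Graded in steps of 25% of animals protected or showing toxicity.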

Series [25] has as its system Mus musculus. Description: Anti convulsant activity administered intra peritoneally to mouse at maximal electroshock test at 0.5 hr after the drug administered with dose of 300 mg/kg; 1/1= No of animals protected /No of animals tested. The class given is functional.
Series [26] relates to Rattus norvegicus. Description: Anticonvulsant activity after oral administration of 125 mg/kg dose after 30 min in rats;++ means 50% of the animals protected. The class given is functional, organism-based. Also on record: dose 125 mg/kg. The method, boiled down:
as §1

In series [27] the test system is Rattus norvegicus. Description: Anticonvulsant activity after oral administration of 50 mg/kg dose after 2 hr in rats; +++ means 75% of the animal is protected. In kind it is functional, organism-based. Further details: dose 50 mg/kg. The essentials:
as §1

The subject of series [28] is Mus musculus. Kind of series: Anti convulsant activity administered intra peritoneally to mouse at maximal electroshock test at 4 hr after the drug administered with dose of 300 mg/kg; 1/1= No of animals protected /No of animals tested. In kind it is functional.
Series [29] relates to Rattus norvegicus. Kind of series: Anticonvulsant activity after oral administration of 50 mg/kg dose after 1 hr in rats;+means 25% of the animals protected. The class given is functional, organism-based. Also on record: dose 50 mg/kg. The method, boiled down:
as §1

Series [30] deals with Rattus norvegicus. Description: Anticonvulsant activity after oral administration of 100 mg/kg dose after 30 min in rats; +means 25% of animal protected. Also on record: dose 100 mg/kg. In kind it is functional, organism-based. The essentials:
as §1

Series [31] in a line: Anti convulsant activity administered intra peritoneally to mouse for toxicity at 4 hr with dose of 300 mg/kg; 1/2= No of animals exhibiting toxicity /No of animals tested. The class given is organism-based. To be noted: in vivo, ip. Also on record: dose 300 mg/kg.
The nature of series [32]: Anti convulsant activity administered intra peritoneally to mouse for toxicity at 0.5 hr with dose of 300 mg/kg; 4/4= No of animals exhibiting toxicity /No of animals tested. In kind it is organism-based. Also on record: dose 300 mg/kg. Particulars: in vivo, ip.
Series [33] has as its system Rattus norvegicus. Description: Anticonvulsant activity after oral administration of 50 mg/kg dose after 30 min in rats; ++ means 50% of animals protected. The class given is functional, organism-based. Also on record: dose 50 mg/kg. The method, boiled down:
as §2

Series [34] in a line: Anti convulsant activity administered intra peritoneally to mouse for toxicity at 0.5 hr with dose of 100 mg/kg; 0/8= No of animals exhibiting toxicity /No of animals tested. In kind it is organism-based. Further details: dose 100 mg/kg. Particulars: in vivo, ip.

SMILES strings stand for the structures. Bounds are passed on as bounds.

For the compound `CC1(C)C(C(=O)NCO)C1(C)C`, the TD50 (usually the dose at which the toxic effect under study appears in half of the subjects) in [1] was found to be 146 mg/kg. The results for the ED50 with Mus musculus [2] and in the series with Mus musculus [3] were 120 mg/kg and more than 220 mg/kg, respectively.
For the compound `CN(CCO)C(=O)C1C(C)(C)C1(C)C`, the Activity is 0 in the series on Mus musculus [4]; 0 with Mus musculus [7]; 0 with Mus musculus [8]; 25% of the animals protected in the series with Rattus norvegicus [9]; 0 in the series with Mus musculus [10]; 0 in the series with Mus musculus [12]. Moreover, the Activity in the series with Mus musculus [15], in the series with Mus musculus [16], in the series with Mus musculus [17], in the series with Mus musculus [18], in the series on Mus musculus [19] and in the series with Mus musculus [20] was 0 in each case. In the series on Mus musculus [22], this compound yielded an Activity of 0. Further, the Toxicity in [5] came to 1; in [6] it was 1; in [11] it was 0; in series [13], 2; in [14] it was 0; in [21], 0.
For `CN(C)C(=O)NC(=O)C1C(C)(C)C1(C)C`, the Activity in the series with Mus musculus [4] was 0; in the series with Mus musculus [7], 0; with Mus musculus [8] it was 0; with Rattus norvegicus [24], 25% of the animals protected; in the series on Mus musculus [25] it was 1; in the series on Rattus norvegicus [26], 25% of the animals protected. Moreover, the Activity in the series on Rattus norvegicus [27] is 25% of the animals protected; with Mus musculus [12], 0; in the series with Mus musculus [16], 0; with Mus musculus [17], 0; with Mus musculus [28] it was 1; in the series on Rattus norvegicus [29], 25% of the animals protected. Moreover, the Activity with Mus musculus [19], in the series with Mus musculus [20] and with Mus musculus [22] was 0 throughout. Moreover, the Toxicity amounted to 1 in series [5]; 0 in series [23]; 0 in series [11]; 0 in series [14]; 0 in series [21].
As to `CN(C)C(=O)C1C(C)(C)C1(C)C`, the Activity was 0 with Mus musculus [4]; 25% of animal protected with Rattus norvegicus [30]; 0 in the series with Mus musculus [7]; 0 with Mus musculus [8]; 1 with Mus musculus [25]; 0 in the series on Mus musculus [10]. Moreover, the Activity in the series on Mus musculus [12] is recorded as 0; in the series on Mus musculus [15] it was 0; with Mus musculus [16] it was 0; with Mus musculus [17] it was 0; with Rattus norvegicus [33], 25% of animal protected; with Mus musculus [19], 0. The Activity in the series on Mus musculus [20] and in the series on Mus musculus [22] was 0 throughout. For the same compound, the Toxicity in series [31] was 1; in [23], 0; in series [32], 4; in series [11], 0; in [14], 0; in [34] it was 0.
